The RNAGym collection of RNA variant scans (doi:10.1038/nmeth.2970)

B1: NELF-E aptamer (parent)
chain: CCCAACGACUGCCGAGCGAGAUUACGCUUGAGCGCCCCACUGAGGAUGCCCACGGGCGAUUGGGGCACGG

Variants of: B1
Assay: HiTS-RAP
Settings: with NELF-E (Drosophila)
In short: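 Aptamer DNA templates carrying a T7 promoter and ter site were sequenced on an Illumina GAIIx flowcell, then transcribed in situ by T7 RNA polymerase and halted by GST-Tus (30 minutes, 37°C). Clusters were imaged after 30-minute room-temperature equilibration with NELF-E-mOrange at 0.064 to 1000 nM in HEPES binding buffer, and only the first binding curve was used. Intensities were normalised to sequencing intensity and averaged per sequence. Kd came from weighted Hill fits, keeping fits with variance below 1,000,000.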

Variant	Kd
U23G C35U	11.5 nM
A24G A46U	58.5 nM
A24G A46G	11.5 nM
A24G C37G	7.93 nM
A24G C37A	10.1 nM
A24G C37U	15.3 nM
U29G G65A	4.59 nM
U29G G65U	6.57 nM
U23G U28A	5.01 nM
U23G U28G	7.22 nM
U23G U28C	9 nM
C25G	5.2 nM
C25A	4.89 nM
C25U	5.19 nM
U28A U29A	4.14 nM
U28A U29G	4.82 nM
A24G C53G	7.46 nM
A24G C53U	4.2 nM
A24G U47A	13 nM
A24G U47G	7.22 nM
C27U U28G	5.03 nM
G26A A67G	4.9 nM
C27G U29G	5.43 nM
A24G G42A	56 nM

Variant	Kd
A24U U29G	6.22 nM
A24G G64U	6.61 nM
A24G G64A	7.13 nM
A24G G64C	5.75 nM
U29G G62A	18.7 nM
U29G G62U	8.12 nM
C35G	6.51 nM
C35U	13 nM
C35A	6.56 nM
U29G C57U	5.61 nM
U23G G45U	6.11 nM
U23G G45A	19.3 nM
A24G G32A	5.64 nM
A24G G32U	6.57 nM
G30A U41G	5.12 nM
C36A	8.24 nM
C36G	6 nM
C36U	6.29 nM
U29G C38U	8.13 nM
A24G G55A	11.1 nM
U23G U47A	13.5 nM
U23G U47G	6.6 nM
U28C G34A	37.6 nM
U29G G63A	11.4 nM

Variant	Kd
U29G G63U	12.4 nM
U23G G62U	9.09 nM
U23G G62A	15.5 nM
A24G C57U	6.3 nM
C25G G26C	6 nM
C25G G26U	5.3 nM
C33U G54A	6.14 nM
A31G C51U	7.88 nM
U29G G48A	11.3 nM
U29G G48U	6.22 nM
U29G U61A	28.1 nM
U29G U61C	59.2 nM
U29G U61G	14.4 nM
U23G G32A	5.52 nM
U23G G32U	6.92 nM
U29G A43U	44 nM
U29G A43G	14 nM
G30A A31G	5.33 nM
U23G C37U	13.8 nM
U23G C37G	7.9 nM
U23G C37A	13.4 nM
A31G G32U	4.81 nM
A31G G32A	5.29 nM
U23G C38A	35.2 nM

Variant	Kd
U23G C38U	9.73 nM
G34C C35G	3.76 nM
U29G C35G	4.89 nM
U29G C35U	17.1 nM
A31G A67U	10.7 nM
C33G G34U	5.51 nM
U29C U61A	38 nM
U23G G44U	6.93 nM
U23G G44A	68.6 nM
U29C A67U	5.08 nM
U23G C51G	5.33 nM
U23G C51U	7.2 nM
A31G G65A	9.82 nM
A31G A52U	21.5 nM
U23G C36G	5.58 nM
U23G C36U	8.06 nM
U23G C36A	8.43 nM
A24G C49U	13.4 nM
U29G A39G	7.69 nM
U29G A39C	24.7 nM
U29G A39U	26.4 nM
A31U C53U	3.69 nM
A24U	5.93 nM
A24G	5.47 nM

Variant	Kd
A24C	5.86 nM
A31G U41G	6.51 nM
A24G C40G	6.34 nM
U29G G42U	10.4 nM
U29G G42A	24.6 nM
U28C A52U	32.7 nM
U29G C50U	15.4 nM
U23G G48U	7.64 nM
U23G G48A	11 nM
A31G G55A	9.56 nM
U23G U41A	66.7 nM
U23G U41G	5.48 nM
U23G U41C	93.8 nM
U29G G56A	5.64 nM
U29G G56U	5.44 nM
U29G G45A	74.1 nM
U29G G45U	5.6 nM
A31U A39U	38.1 nM
U29G U60A	13.2 nM
U29G U60C	11.4 nM
G26U U29G	7.41 nM
A24G G45U	6.64 nM
U23G G54A	14.4 nM
U23G G54U	11.1 nM

Variant	Kd
U28C A39U	51.1 nM
C33U A39U	26.9 nM
U29A A67U	5.96 nM
A24G G63U	11 nM
A24G G63A	14.3 nM
G26C C27G	3.95 nM
A24G G65U	6 nM
A24G G65A	5.2 nM
U23G G58U	15.1 nM
U29G C66U	4.32 nM
G26A U29G	5.28 nM
U29G G55C	5.81 nM
U29G G55A	7.74 nM
U29G G55U	6.64 nM
U28C U29G	8.69 nM
U29G A67U	6.79 nM
U29G A67G	5.86 nM
U29G A59G	50.9 nM
U29G A59U	23.9 nM
A31C	4.61 nM
A31U	5.92 nM
A31G	6.92 nM
G34U C35G	4.52 nM
C25U U41G	6.6 nM

Variant	Kd
U29G A31G	6.61 nM
U29G A31U	6.06 nM
U23G C49G	7.29 nM
U23G C49U	15.6 nM
U23G G55A	7.34 nM
U23G G55U	8.32 nM
U23G G55C	6.97 nM
G34A U41G	7.5 nM
C36A G64A	14.3 nM
U23G G63A	20.3 nM
U23G G63U	12.9 nM
U29G G58U	8.12 nM
U23G G26A	6.05 nM
U23G G26U	6.03 nM
A24G A59G	36.5 nM
U23G C40G	5.5 nM
U23G C40U	135 nM
U29A A39U	20.9 nM
U29A A39G	5.71 nM
U23G G42U	13.1 nM
U23G G42A	60.7 nM
A24G G30U	7.16 nM
A24G G30A	5.17 nM
